# Measurements reported in paper PMC12800337 (Nature Communications, 2025).
# Where a SMILES comes first, the peptide text is derived from it. The star is where a group is joined. 5FAM = O=C1OC2(c3ccc(O)cc3Oc3cc(O)ccc32)c2ccc(C(=O)*)cc21; βAla = NCCC(=O)O; X1 = OB(O)C*
# How the values were obtained:
# A549 = assay: Mammalian cell staining, confocal microscope; format: cell-based; conditions: P2 5 µM, compared to the brightness detected on S. aureus
# How it was run: (§1)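 Cells at 70% confluence detached with trypsin-EDTA and seeded at 1 × 10⁵ cells/well in glass-bottom dishes, then grown for 24 h. Medium replaced with PBS containing fluorescein-labelled test peptide; incubated 30 min at 37 °C. Washed three times with PBS, given fresh medium, imaged by confocal microscopy (40× oil, argon laser at 10%). Representative of 2 independent experiments.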
# E. coli (MTCC 1687) = assay: E. coli staining; format: cell-based; conditions: P2 5 μM, confocal microscope
# How it was run: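 E. coli and S. aureus each diluted 1:100 from secondary culture and grown to OD₆₀₀ 0.4, then mixed and pelleted at 5000 × g. Pellet incubated with fluorescein-labelled test peptide in PBS (pH 7.4) at 37 °C for 30 min. Washed twice in PBS, resuspended in 100 µL PBS, imaged by confocal microscopy (40× oil, argon laser). Representative of 2 independent experiments.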
# S. aureus [1] = assay: Mannitol inhibition assay of Fl-P2 binding; format: cell-based, Staphylococcus aureus; conditions: 50 mM mannitol, P2 2 µM, flow cytometry
# [2] = Serum stability assay of peptides; format: in vitro ADME; conditions: human serum, fluorophore unlabeled peptides, HPLC
# How it was run: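 Test peptide incubated in human serum; the remaining intact peptide was monitored by HPLC to derive half-life. Mean ± SEM from 3 independent replicates.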
# HEK 293 = assay: Mammalian cell staining, confocal microscope; format: cell-based, human; conditions: P2 5 µM, compared to the brightness detected on S. aureus
# How it was run: as §1
# S. aureus [3] = assay: Confocal imaging of stained S. aureus; format: cell-based, Staphylococcus aureus; conditions: confocal optical sectioning of stained S. aureus cells
# How it was run: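 S. aureus (MTCC 7443) incubated with fluorescein-labelled test peptide for 30 min at 37 °C, washed three times in PBS. 5 µL of cells pressed under a coverslip on a glass slide to a single cell layer. Imaged by laser-scanning confocal microscopy with optical sectioning: 40× oil objective, argon laser at 10% power, gain 900–1100 HV, offset −0.5%. Representative of 2 independent experiments.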
# S. aureus (MTCC 7443) = assay: S. aureus staining, flow cytometry median fluorescence; format: cell-based, Staphylococcus aureus; conditions: 2 µM, PBS pH 7.4, 30 min, washed, flow cytometry median value
# [4] = Stability of BA-modified proteins as lyophilized powder; format: physicochemical; conditions: purified protein, confirmed by deconvoluted mass
compound,measurement,setting,value
CSCC[C@H](NC(=O)[C@H](CCCNC(=N)N)NC(=O)[C@H](CCCNC(=N)N)NC(=O)[C@H](CCCCN)NC(=O)[C@H](C)NC(=O)[C@H](CCCNC(=N)N)NC(=O)CNC(=O)[C@@H](NC(=O)CCNC(=O)c1ccc2c(c1)C(=O)OC21c2ccc(O)cc2Oc2cc(O)ccc21)[C@@H](C)O)C(=O)N[C@@H](CSCB(O)O)C(=O)N[C@@H](Cc1ccc(O)cc1)C(=O)N[C@@H](CSCB(O)O)C(=O)N[C@@H](CCCNC(=N)N)C(=O)N[C@@H](CCCNC(=N)N)C(N)=O [P2] ({5FAM-βAla}-TGRAKRRMC(X1)YC(X1)RR-NH2),staining of A549 cells,A549,minimal staining
same,staining of E. coli,E. coli (MTCC 1687),no significant staining
same,staining ability of P2 after mannitol complexation (reduced to),S. aureus [1],~ 60%
same,serum half-life relative to parent UBI peptide (P0),[2],around 14 times
same,staining of HEK 293 cells,HEK 293,minimal staining
same,uptake in bacterial cytosol (optical sectioning),S. aureus [3],uptake of P2 in bacterial cytosol
same,S. aureus staining efficiency relative to P0 and P3,S. aureus (MTCC 7443),~ 40 fold
BSA-BA: BSA with methylene-BA at a single free thiol site,stability as a lyophilized powder (in words),[4],stable for over a week
TGRAKRRMCYNRR-NH2 [P1],S. aureus staining efficiency relative to P0 and P3,S. aureus (MTCC 7443),~ 8 fold
lysozyme-BA: lysozyme with methylene-BA conjugates at Cys6 and Cys115 (major product),stability as a lyophilized powder (in words),[4],stable for over a week
